From ChEMBL document CHEMBL4813982, “Novel pyrazolo[4,3-d]pyrimidine microtubule targeting agents (MTAs): Synthesis, structure-activity relationship, in vitro and in vivo evaluation as antitumor agents” (Bioorg Med Chem Lett, 2021)

Experiments:
Tubulin (Homo sapiens) [1] = molecular target: T1, Tubulin (Homo sapiens) (UniProt P68371+Q9H4B7+P0DPH7+P68366+Q13509+Q71U36+P04350+Q3ZCM7+P07437+P68363+Q9BQE3+Q6PEY2+Q13885+Q9BVA1+Q9BUF5); assay: Inhibition of [3H]colchicine binding to tubulin (unknown origin) at 5 uM relative to control; type: protein-complex assay
Tubulin (Homo sapiens) [2] = molecular target: T1, Tubulin (Homo sapiens); assay: Inhibition of [3H]colchicine binding to tubulin (unknown origin) at 0.5 uM relative to control; type: protein-complex assay
Tubulin = assay: Inhibition of tubulin assembly (unknown origin); type: protein-complex assay, Homo sapiens
OVCAR-8 = assay: Antiproliferative activity against human OVCAR-8 cells; type: functional, cell-based
NCI/ADR-RES = assay: Antiproliferative activity against human NCI/ADR-RES cells overexpressing Pgp; type: functional, cell-based
[3] = Resistance ratio of IC50 for antiproliferative activity against human NCI/ADR-RES cells expressing Pgp to IC50 for antiproliferative activity against human OVCAR-8 cells; type: functional
Procedure, shortened: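 Resistance ratio: IC50 in Pgp-overexpressing NCI/ADR-RES cells divided by IC50 in parental OVCAR-8 cells.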

Row | inhibition (Tubulin (Homo sapiens) [1]) | inhibition (Tubulin (Homo sapiens) [2]) | IC50 (Tubulin) | IC50 (OVCAR-8) | SMILES | IC50 (NCI/ADR-RES) | Ratio IC50 [3]
1 | 99% | 79% |  |  | COc1ccc(N(C)c2nc(C)nc3ccn(C)c23)cc1 |  | 
2 |  |  | 21000 nM |  | COc1ccc(N(C)c2nc(C)nc3c(Cc4ccccc4)c[nH]c23)cc1 |  | 
3 | 64% |  | 2900 nM | 880 nM | CN(c1ccc(OC(F)(F)F)cc1)c1nc(Cl)nc2cnn(C)c12 | 730 nM | 0.83
